Reference: ChEMBL document CHEMBL1157725 (Bioorg Med Chem, 2010)

How the values were obtained:
[1] = Inhibition of tubulin in rat A10 cells assessed as induction of cellular microtubule disassembly after 18 hrs by indirect immunofluorescence technique; assay type: cell-based; conditions: A10, 18 h
How it was run: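 A-10 cells plated on glass coverslips and treated with compound at varying concentrations for 18 h. After fixation, microtubules immunostained with a β-tubulin antibody (indirect immunofluorescence) and nuclei stained with DAPI. Read by fluorescence microscopy. Percentage of cellular microtubule loss estimated visually across the concentration range.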

[2] = Inhibition of tubulin polymerization by turbidimetry
How it was run: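 Tubulin at 10 µM (1.0 mg/mL). Polymerization followed turbidimetrically at 350 nm in temperature-controlled spectrophotometers.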

MCF7 = assay: Antiproliferative activity against human MCF7 cells after 24 hrs by SRB assay; assay type: functional, cell-based; conditions: MCF7, 24 h
How it was run: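 MCF-7 cells are grown for 24 h with or without drug, then for a further 48 h. Total cell protein is measured by sulforhodamine B staining, and the IC₅₀ is derived from it.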

COc1ccc(C(=O)/C=C/c2cc(OC)c(OC)c(OC)c2)cc1B(O)O
EC50 [1]: > 15 µM | IC50 [2]: > 40 µM | IC50 (MCF7): > 2.5 µM
